Calls of active or inactive are those of the source. The rule behind the calls is not given here.
Legend:
U2OS [1] = assay: Antiproliferative activity against human U2OS cells assessed as reduction in cell viability incubated for 24 hrs by MTT assay; format: functional, cell-based
How it was run: (§1)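 Growth inhibition was read at 24, 48 and 72 h in U-2OS, Caco-2 and IMR-32 cells. EC50 values are the mean of n = 3 independent experiments ± SEM.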

U2OS [2] = assay: Antiproliferative activity against human U2OS cells assessed as reduction in cell viability incubated for 48 hrs by MTT assay; format: functional, cell-based; how it was run: as §1
IMR-32 [3] = assay: Antiproliferative activity against human IMR32 cells assessed as reduction in cell viability incubated for 72 hrs by MTT assay; format: functional, cell-based; settings: IMR-32, 72 h; how it was run: as §1
IMR-32 [4] = assay: Antiproliferative activity against human IMR32 cells assessed as reduction in cell viability incubated for 48 hrs by MTT assay; format: functional, cell-based; settings: IMR-32, 48 h; how it was run: as §1
U2OS [5] = assay: Antiproliferative activity against human U2OS cells assessed as reduction in cell viability incubated for 72 hrs by MTT assay; format: functional, cell-based; how it was run: as §1
Caco-2 [6] = assay: Antiproliferative activity against human Caco2 cells assessed as reduction in cell viability incubated for 48 hrs by MTT assay; format: functional, cell-based; settings: Caco-2, 48 h; how it was run: as §1
Caco-2 [7] = assay: Antiproliferative activity against human Caco2 cells assessed as reduction in cell viability incubated for 72 hrs by MTT assay; format: functional, cell-based; settings: Caco-2, 72 h; how it was run: as §1
Caco-2 [8] = assay: Antiproliferative activity against human Caco2 cells assessed as reduction in cell viability incubated for 24 hrs by MTT assay; format: functional, cell-based; settings: Caco-2, 24 h; how it was run: as §1
IMR-32 [9] = assay: Antiproliferative activity against human IMR32 cells assessed as reduction in cell viability incubated for 24 hrs by MTT assay; format: functional, cell-based; settings: IMR-32, 24 h; how it was run: as §1
[10] = Chemical stability of compound in DMSO assessed as compound hydrolysis at 500 ug/ml measured upto 24 hrs by HPLC-UV/MS analysis; format: physicochemical
[11] = Stability of compound in human plasma assessed as compound hydrolysis at 500 ug/ml measured upto 24 hrs by HPLC-UV/MS analysis; format: ADME, cell-free
[12] = Induction of NO production in PBS buffer at 0.1 mM measured for 1 to 24 hrs by Griess method; format: functional
How it was run: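 Compound at 0.1 mM in 50 mM phosphate buffer, pH 7.4, incubated at 37 °C without l-cysteine. Released NO was measured as nitrite by the Griess method and given as % of the initial compound concentration at 1, 5 and 24 h. Values are the average of three independent experiments.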

[13] = Induction of NO production in PBS buffer at 0.1 mM in presence of L-cysteine measured for 1 to 24 hrs by Griess method; format: functional
How it was run: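 Griess assay for NO release: each compound at 0.1 mM in 50 mM phosphate buffer, pH 7.4, at 37 °C, with l-cysteine at 0.5 mM and at 5 mM. Nitrite yield is given as % of the initial compound concentration at 1 h, 5 h and 24 h. Values are the average of three independent experiments.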

[14] = Chemical stability of compound in HEPES assessed as compound hydrolysis at 500 ug/ml measured upto 24 hrs by HPLC-UV/MS analysis; format: physicochemical

**Q.** Which results are given for `CCCCCCCC(=O)SCC/C=C/[C@@H]1CC(=O)NCc2nc(cs2)C2=N[C@@](C)(CS2)C(=O)N[C@@H](C(C)C)C(=O)O1` [LARGAZOLE]?
**A.** EC50 (U2OS [1]): 20400 nM; EC50 (U2OS [2]): 372 nM; EC50 (IMR-32 [3]): 12.3 nM; EC50 (IMR-32 [4]): 30.2 nM; EC50 (U2OS [5]): 331 nM; EC50 (Caco-2 [6]): 759 nM; EC50 (Caco-2 [7]): 14.5 nM; EC50 (Caco-2 [8]): > 10000 µM; EC50 (IMR-32 [9]): 34.7 nM

**Q.** With `CC(C)[C@@H]1NC(=O)[C@]2(C)CSC(=N2)c2csc(n2)CNC(=O)C[C@@H](/C=C/CCSC(=O)CCC(CO[N+](=O)[O-])O[N+](=O)[O-])OC1=O` (some centres not stated) as the compound, how does the Stability [10] read?
**A.** Stable

**Q.** What about the EC50 (U2OS [1]) of the same compound?
**A.** 468 nM

**Q.** What about the EC50 (U2OS [2]) of the same compound?
**A.** 741 nM

**Q.** What about the EC50 (IMR-32 [3]) of the same compound?
**A.** 50.1 nM

**Q.** What about the Stability [11] of the same compound?
**A.** Stable

**Q.** And the EC50 (IMR-32 [4])?
**A.** 61.7 nM

**Q.** What about the Activity [12] of the same compound?
**A.** Active

**Q.** And the Activity [13]?
**A.** Active

**Q.** And the Stability [14]?
**A.** Stable

**Q.** What about the EC50 (U2OS [5]) of the same compound?
**A.** 1000 nM

**Q.** What about the EC50 (Caco-2 [6]) of the same compound?
**A.** 5.62 nM

**Q.** And the EC50 (Caco-2 [7])?
**A.** 4.47 nM

**Q.** And the EC50 (Caco-2 [8])?
**A.** 9.12 µM

**Q.** And the EC50 (IMR-32 [9])?
**A.** 29.5 nM

**Q.** For `CC(C)[C@@H]1NC(=O)[C@]2(C)CSC(=N2)c2csc(n2)CNC(=O)C[C@@H](/C=C/CCSC(=O)CCCCO[N+](=O)[O-])OC1=O`, which Stability [10] is on record?
**A.** Stable

**Q.** And the EC50 (U2OS [1])?
**A.** 1950 nM

**Q.** And the EC50 (U2OS [2])?
**A.** 309 nM

**Q.** And the EC50 (IMR-32 [3])?
**A.** 12 nM

**Q.** And the Stability [11]?
**A.** Stable

**Q.** What about the EC50 (IMR-32 [4]) of the same compound?
**A.** 19.5 nM

**Q.** And the Activity [12]?
**A.** Active

**Q.** What about the Activity [13] of the same compound?
**A.** Active

**Q.** And the Stability [14]?
**A.** Stable

**Q.** What about the EC50 (U2OS [5]) of the same compound?
**A.** 170 nM

**Q.** And the EC50 (Caco-2 [6])?
**A.** 38 nM

**Q.** And the EC50 (Caco-2 [7])?
**A.** 8.13 nM

**Q.** And the EC50 (Caco-2 [8])?
**A.** 11.2 µM

**Q.** And the EC50 (IMR-32 [9])?
**A.** 15.1 nM

Source: ChEMBL document CHEMBL4613302, “Synthesis and Antiproliferative Activity of Nitric Oxide-Donor Largazole Prodrugs” (ACS Med Chem Lett, 2020)
